According to ChEMBL document CHEMBL3352685, “Small-molecule inhibitors of 25-hydroxyvitamin D-24-hydroxylase (CYP24A1): synthesis and biological evaluation” (J Med Chem, 2014):

Tests used:
[1] = biological target: T1, 1,25-dihydroxyvitamin D(3) 24-hydroxylase, mitochondrial (Homo sapiens, UniProt Q07973); assay: Inhibition of human MBP-tagged CYP24A1 expressed in Escherichia coli using 1,25(OH)2D3 substrate in presence of bovine adrenodoxin, adrenodoxin reductase and NADPH incubated at 37 degC for 25 mins by HPLC method
T1 sequence (Q07973 whole entry): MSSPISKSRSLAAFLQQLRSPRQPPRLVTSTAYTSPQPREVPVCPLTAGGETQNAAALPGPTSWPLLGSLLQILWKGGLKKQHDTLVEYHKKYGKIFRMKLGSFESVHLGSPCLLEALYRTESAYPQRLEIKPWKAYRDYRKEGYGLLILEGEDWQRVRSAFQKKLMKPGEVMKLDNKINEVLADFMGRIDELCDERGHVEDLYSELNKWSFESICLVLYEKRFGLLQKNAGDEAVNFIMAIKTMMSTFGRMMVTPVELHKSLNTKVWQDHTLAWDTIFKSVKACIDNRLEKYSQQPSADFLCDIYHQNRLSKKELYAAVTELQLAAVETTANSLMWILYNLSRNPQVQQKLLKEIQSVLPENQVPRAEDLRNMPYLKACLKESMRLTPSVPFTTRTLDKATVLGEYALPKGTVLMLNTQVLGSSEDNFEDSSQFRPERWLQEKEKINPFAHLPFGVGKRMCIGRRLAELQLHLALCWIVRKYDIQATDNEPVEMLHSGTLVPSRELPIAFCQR

[2] = Cytotoxicity against human primary CLL cells; type: functional; conditions: read-out: LD50 (the source's name)
Outline: (§1)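 Primary CLL cells or normal B-cells from peripheral blood, purified by negative selection (CD3 Dynabeads; >90% purity by flow cytometry). Cultured at 1x10⁶/ml in RPMI with 10% FCS, penicillin/streptomycin and 5 ng/ml IL-4, 37 °C, 5% CO2. Exposed to inhibitor (0–1x10⁻⁷ M) up to 48 h. Annexin V-FITC/PI flow cytometry; LD50 from sigmoidal dose-response; triplicate.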

[3] = biological target: T1, 1,25-dihydroxyvitamin D(3) 24-hydroxylase, mitochondrial; assay: Inhibition of CYP24A1 in human primary CLL cells assessed as increase in VDR-regulated CDKN1A mRNA expression in presence of 100 nM calcitriol incubated for 24 hrs by quantitative RT-PCR method; type: cell-based
Outline: (§2)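 Primary CLL lymphocytes, purified by negative selection with CD3 beads (>90% purity), cultured in RPMI with 10% FCS, penicillin/streptomycin and 5 ng/ml IL-4 at 37°C, 5% CO2. Inhibitor 0, 0.01, 0.05 or 0.1 µM for 24 h with or without calcitriol (10 or 100 nM). Total RNA reverse transcribed, SYBR Green real-time PCR, 35 cycles. Target mRNA expressed as ratio to RPS14 from crossing points. Duplicates.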

[4] = biological target: T1, 1,25-dihydroxyvitamin D(3) 24-hydroxylase, mitochondrial; assay: Inhibition of CYP24A1 in human primary CLL cells assessed as increase in VDR-regulated GADD45alpha mRNA expression at 0.05 to 0.10 uM in presence of 100 nM 1,25(OH)2D3 incubated for 24 hrs by quantitative RT-PCR method; type: cell-based; outline: as §2
[5] = biological target: T1, 1,25-dihydroxyvitamin D(3) 24-hydroxylase, mitochondrial; assay: Inhibition of CYP24A1 in human primary CLL cells assessed as increase in VDR-regulated CDKN1A mRNA expression at 0.05 to 0.10 uM in presence of 100 nM 1,25(OH)2D3 incubated for 24 hrs by quantitative RT-PCR method; type: cell-based; outline: as §2
[6] = Induction of apoptosis in normal human B cells after 48 hrs by Annexin V/propidium iodide staining based flow cytometry; type: cell-based, B cell; conditions: read-out: LD50; outline: as §1
[7] = Induction of apoptosis in human primary CLL cells after 48 hrs by Annexin V/propidium iodide staining based flow cytometry; type: functional; outline: as §1

O=C(NCC(c1ccccc1)n1ccnc1)c1ccc(/C=C/c2ccccc2)cc1 (configuration not stated)
IC50 [1]: 0.4 µM
Ki [1]: 0.028 µM
CC50 [2]: 0.027 µM

O=C(NCC(c1ccccc1)n1ccnc1)c1ccc(/C=C/c2ccc(F)cc2)cc1 (configuration not stated)
IC50 [1]: 0.26 µM
Ki [1]: 0.019 µM
CC50 [2]: 0.015 µM

COc1ccc(/C=C/c2ccc(C(=O)NCC(c3ccccc3)n3ccnc3)cc2)cc1 (configuration not stated)
IC50 [1]: 0.34 µM
Ki [1]: 0.024 µM
CC50 [2]: 3.2 µM

COc1cc(/C=C/c2ccc(C(=O)NCC(c3ccccc3)n3ccnc3)cc2)cc(OC)c1 (configuration not stated)
IC50 [1]: 0.11 µM
Ki [1]: 0.0078 µM
CC50 [2]: 0.013 µM
inhibition (INH) [3]: Dose-dependent effect
inhibition (INH) [4]: Active
inhibition (INH) [5]: Active

COc1cc(/C=C/c2ccc(C(=O)NCC(c3ccccc3)n3ccnc3)cc2)cc(OC)c1OC (configuration not stated)
IC50 [1]: 0.14 µM
Ki [1]: 0.0097 µM
CC50 [2]: 3.5 µM
inhibition (INH) [4]: Active
inhibition (INH) [5]: Active

O=C(NCC(c1ccccc1)n1ccnc1)c1ccc(CCc2ccc(F)cc2)cc1 (configuration not stated)
IC50 [1]: 0.51 µM
Ki [1]: 0.036 µM

O=C(NCC(c1ccccc1)n1ccnc1)c1ccc(S(=O)(=O)Nc2ccccc2)cc1 (configuration not stated)
IC50 [1]: 1.3 µM
Ki [1]: 0.091 µM

COc1cc(/C=C/c2ccc(CCC(=O)C(C)(C)C)cc2)cc(OC)c1
IC50 [1]: 2.1 µM
Ki [1]: 0.15 µM

COc1cc(/C=C/c2ccc(CCC(OC(=O)n3ccnc3)C(C)(C)C)cc2)cc(OC)c1 (configuration not stated)
IC50 [1]: 0.16 µM
Ki [1]: 0.011 µM

CC(C)(C)C(CCc1ccc(/C=C/c2ccccc2)cc1)OS(C)(=O)=O (configuration not stated)
IC50 [1]: 5.6 µM
Ki [1]: 0.4 µM

COc1cc(/C=C/c2ccc(CCC(OS(C)(=O)=O)C(C)(C)C)cc2)cc(OC)c1 (configuration not stated)
IC50 [1]: 5.4 µM
Ki [1]: 0.38 µM

COc1cc(/C=C/c2ccc(CCC(OS(=O)(=O)c3ccc(C)cc3)C(C)(C)C)cc2)cc(OC)c1 (configuration not stated)
IC50 [1]: 2.9 µM
Ki [1]: 0.21 µM

CC(C)(C)C(=O)/C(=C/c1ccc(/C=C/c2ccccc2)cc1)n1ccnc1
IC50 [1]: 0.18 µM
Ki [1]: 0.013 µM

CC(C)(C)C(=O)C(Cc1ccc(CCc2ccccc2)cc1)n1ccnc1 (configuration not stated)
IC50 [1]: 0.6 µM
Ki [1]: 0.042 µM

C=C1CC[C@H](O)C/C1=C/C=C1\CCC[C@]2(C)[C@@H]([C@H](C)CCCOS(=O)(=O)c3ccc(C)cc3)CC[C@@H]12
Ki [1]: 0.039 µM

C=C1[C@H](O)CC(=C/C=C2\CCC[C@]3(C)[C@@H]([C@H](C)Cn4ccnc4)CC[C@@H]23)C[C@H]1O
Ki [1]: 0.021 µM

C=C1[C@H](O)CC(=C/C=C2\CCC[C@]3(C)[C@@H]([C@H](C)CCCNC4CC4)CC[C@@H]23)C[C@H]1O
Ki [1]: 0.042 µM

C=C1/C(=C\C=C2/CCC[C@]3(C)[C@@H]([C@H](C)CCS(=N)(=O)c4ccccc4)CC[C@@H]23)C[C@@H](O)C[C@@H]1O (some centres not stated)
IC50 [1]: 0.0065 µM

C=C1/C(=C\C=C2/CCC[C@]3(C)[C@@H]([C@H](C)CCCC(C)(C)O)CC[C@@H]23)C[C@@H](O)C[C@@H]1O [CALCITRIOL]
CC50 at 48 h [6]: 6.51 µM
LD50 [7]: 2.86 ×10⁻⁷ M

Nc1nc(F)nc2c1ncn2[C@@H]1O[C@H](CO)[C@@H](O)[C@@H]1O [FLUDARABINE]
CC50 [2]: 1.1 µM

Clc1cccc(C(c2ccc3[nH]cnc3c2)n2ccnc2)c1 (configuration not stated) [LIAROZOLE]
IC50 [1]: 0.0023 µM

C=C1/C(=C\C=C2/CCC[C@]3(C)C([C@H](C)C/C=C/S(=O)(=O)C(C)(C)C)=CC[C@@H]23)C[C@@H](O)C[C@@H]1O [LUNACALCIPOL]
IC50 [1]: 0.027 µM
